This note sets out measurements from ChEMBL document CHEMBL1129302, “Quinazoline antifolate thymidylate synthase inhibitors: gamma-linked L-D, D-D, and D-L dipeptide analogues of 2-desamino-2-methyl-N10-propargyl-5,8-dideazafolic acid (ICI 198583)” (J Med Chem, 1996).

One series concerns WIL2. Put plainly: Inhibitory activity against human W1L2 cell growth. The class given is functional, cell-based.
Series [1] has as its system L1210 (1565). Description: Inhibitory activity against L1210:1565 cell growth. Format: functional, cell-based, Mus musculus.
In series [2] the target is T1, Thymidylate synthase (Mus musculus, UniProt P07607). Put plainly: Inhibition of Thymidylate synthase activity in L1210 cells. Format: cell-based. Put shortly:
(§1)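 TS was partially purified from L1210 mouse leukemia cells that overproduce the enzyme through TS gene amplification. Inhibition was assayed with (±)-5,10-methylenetetrahydrofolic acid as cofactor at 200 µM.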

The subject of series [3] is L1210. Description: Inhibition of L1210 cell growth. Format: functional, cell-based, Mus musculus.
The subject of series [4] is L1210 (RD1694). Description: Inhibitory activity against L1210:RD1694 cell growth. Format: functional, cell-based, Mus musculus.
Series [5] relates to L1210 (RD1694). Put plainly: Inhibitory activity against L1210:RD1694 cell growth. Format: functional, cell-based, Mus musculus.
For another series, the species on record is Mus musculus. Put plainly: Plasma concentration in mice. The class given is ADME, organism-based. Particulars: in vivo, read-out: Plasma concentration.
Series [6] concerns the target T1, Thymidylate synthase. Put plainly: Binding affinity against L1210 Thymidylate synthase. Put shortly:
as §1

The test system of series [7] is L1210. Put plainly: Inhibitory activity against L1210 cell growth. Format: functional, cell-based, Mus musculus.
For series [8], the system named is L1210 (1565). Description: Inhibitory activity against L1210:1565 cell growth. The following applies: Mus musculus. The class given is functional, cell-based.

Values joined by “and” are separate entries in the source; they are usually repeats but may differ in a detail not shown here. Identical values can stand only once.

T1 sequence (P07607 whole entry): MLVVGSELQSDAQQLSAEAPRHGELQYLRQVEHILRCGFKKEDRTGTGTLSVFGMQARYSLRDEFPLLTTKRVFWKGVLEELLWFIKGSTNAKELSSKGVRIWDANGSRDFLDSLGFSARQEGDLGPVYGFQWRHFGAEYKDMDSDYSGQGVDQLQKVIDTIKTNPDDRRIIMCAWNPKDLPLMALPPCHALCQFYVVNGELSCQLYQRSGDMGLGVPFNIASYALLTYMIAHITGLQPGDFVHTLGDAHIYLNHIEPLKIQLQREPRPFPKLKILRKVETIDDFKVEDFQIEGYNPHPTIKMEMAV

Turning to `C#CCN(Cc1cc2c(O)nc(C)nc2cc1C)c1ccc(C(=O)N[C@@H](CCC(=O)N[C@H](CCC(=O)O)C(=O)O)C(=O)O)cc1`, the IC50 in the series with WIL2 (Homo sapiens, WIL2) came to 230 nM; in the series with L1210 (1565) [1] (Mus musculus, L1210 (1565)), 7.8 µM; at Thymidylate synthase [2], 1.9 nM; in the series with L1210 [3] (Mus musculus, L1210), 210 nM.
For `C#CCN(Cc1ccc2nc(C)nc(O)c2c1)c1ccc(C(=O)N[C@H](CCC(=O)N[C@H](CCC(=O)O)C(=O)O)C(=O)O)cc1`, the IC50 in the series on WIL2 (Homo sapiens, WIL2) turned out to be 1400 nM; in the series on L1210 (1565) [1] (Mus musculus, L1210 (1565)) it was 100 µM; with L1210 [3] (Mus musculus, L1210) it was 1300 nM.
Consider `C#CCN(Cc1ccc2nc(C)nc(O)c2c1)c1ccc(C(=O)N[C@@H](CCC(=O)N[C@@H](C)C(=O)O)C(=O)O)cc1`, for which the IC50 with L1210 (RD1694) [4] (Mus musculus, L1210 (RD1694)) came out at 2100 nM; in the series on L1210 (RD1694) [4] (l1210 (rd1694)), 1600 nM; against Thymidylate synthase [2] it was 13 nM; in the series on L1210 [3] (Mus musculus, L1210), 620 nM; with L1210 [3] (l1210), 790 nM.
As for `C#CCN(Cc1ccc2nc(C)nc(O)c2c1)c1ccc(C(=O)N[C@@H](CCC(=O)N[C@H](CCC(=O)O)C(=O)O)C(=O)O)cc1`, the concentration for half-maximal inhibition (IC50) worked out at 150 nM in the series with WIL2 (Homo sapiens, WIL2); 680 nM in the series on L1210 (RD1694) [5] (Mus musculus, L1210 (RD1694)); 15 µM in the series with L1210 (1565) [1] (Mus musculus, L1210 (1565)). In addition, in the series listed under Mus musculus, the concentration stood at 34 µM.
Take `C#CCN(Cc1ccc2nc(C)nc(O)c2c1)c1ccc(C(=O)N[C@@H](CCC(=O)N[C@H](CCC(=O)O)C(=O)O)C(=O)O)c(F)c1`: the concentration for half-maximal inhibition (IC50) with WIL2 (Homo sapiens, WIL2) is 220 nM; in the series on L1210 (1565) [1] (Mus musculus, L1210 (1565)) it was 7.8 µM; against Thymidylate synthase [2], 1.9 nM; in the series with L1210 [3] (Mus musculus, L1210), 210 nM.
The like results for `Cc1nc(O)c2cc(CN(C)c3ccc(C(=O)N[C@@H](CCC(=O)N[C@H](CCC(=O)O)C(=O)O)C(=O)O)c(F)c3)ccc2n1` were, in that order, 900 nM, 21 µM, 8.8 nM and 650 nM.
With `Cc1nc(O)c2cc(CN(C)c3ccc(C(=O)N[C@@H](CCC(=O)N[C@H](CCC(=O)O)C(=O)O)C(=O)O)cc3)ccc2n1`, in the series filed under Mus musculus, the concentration is 17 µM. Further, the IC50 against Thymidylate synthase [2] was 34 nM; in the series with L1210 [3] (Mus musculus, L1210) it was 3200 nM.
Turning to `C#CCN(Cc1ccc2nc(C)nc(O)c2c1)c1ccc(C(=O)N[C@@H](CCC(=O)N[C@@H](Cc2ccccc2)C(=O)O)C(=O)O)cc1`, the IC50 in the series with L1210 (RD1694) [5] (Mus musculus, L1210 (RD1694)) was 8900 nM; at Thymidylate synthase [2] it was 18 nM; in the series with L1210 [3] (Mus musculus, L1210), 4400 nM.
Consider `C#CCN(Cc1cc2c(O)nc(C)nc2cc1C)c1ccc(C(=O)N[C@@H](CCC(=O)N[C@H](CCCC(=O)O)C(=O)O)C(=O)O)c(F)c1`, for which the IC50 with WIL2 (Homo sapiens, WIL2) is 300 nM; with WIL2 (wil2) it was 190 nM; with L1210 (1565) [1] (Mus musculus, L1210 (1565)), 12 µM; in the series with L1210 (1565) [1] (l1210 (1565)) it was 8.1 µM; against Thymidylate synthase [2] it was 0.56 nM; with L1210 [3] (Mus musculus, L1210), 130 nM. Further, the Ki at Thymidylate synthase [6] amounted to 0.12 nM.
For `C#CCN(Cc1ccc2nc(C)nc(O)c2c1)c1ccc(C(=O)N[C@@H](CCC(=O)NC(Cc2ccccc2)C(=O)O)C(=O)O)cc1` (stereo partly specified), the IC50 in the series with L1210 (1565) [1] (Mus musculus, L1210 (1565)) is above 10 µM; on Thymidylate synthase [2], 30 nM; in the series with L1210 [3] (Mus musculus, L1210), 2100 nM.
Regarding `C#CCN(Cc1cc2c(O)nc(C)nc2cc1C)c1ccc(C(=O)N[C@@H](CCC(=O)N[C@H](CCC(=O)O)C(=O)O)C(=O)O)c(F)c1`, the 50% inhibitory concentration (IC50) in the series on WIL2 (Homo sapiens, WIL2) was 170 nM; with WIL2 (wil2), 93 nM; with L1210 (1565) [1] (Mus musculus, L1210 (1565)), 6.8 µM; in the series on L1210 (1565) [1] (l1210 (1565)), 8.7 µM; at Thymidylate synthase [2], 0.4 nM; with L1210 [3] (Mus musculus, L1210), 200 nM. The same compound displayed an inhibition constant Ki on Thymidylate synthase [6] of 0.19 nM. In the series listed under Mus musculus, the concentration stood at 32 µM.
Take `C#CCN(Cc1ccc2nc(C)nc(O)c2c1)c1ccc(C(=O)N[C@@H](CCC(=O)N[C@H](CCCC(=O)O)C(=O)O)C(=O)O)cc1`: the half-maximal inhibitory concentration (IC50) in the series with WIL2 (Homo sapiens, WIL2) is 220 nM; in the series with L1210 (RD1694) [4] (Mus musculus, L1210 (RD1694)) it was 420 nM; in the series on L1210 (RD1694) [5] (Mus musculus, L1210 (RD1694)), 440 nM; in the series on L1210 (1565) [1] (Mus musculus, L1210 (1565)), 27 µM; in the series with L1210 [7] (Mus musculus, L1210) it was 80 nM; in the series with L1210 [7] (l1210), 110 nM. For the same compound, the concentration in the series listed under Mus musculus was 31 µM.
As for `C#CCN(Cc1ccc2nc(C)nc(O)c2c1)c1ccc(C(=O)N[C@@H](CCC(=O)N[C@@H](CCC(=O)O)C(=O)O)C(=O)O)cc1` [listing 1 of 2 here], the IC50 in the series on WIL2 (wil2) amounted to 2400 nM; with L1210 [3] (l1210) it was 3400 nM.
Turning to `Cc1nc(O)c2cc(CN(C)c3ccc(C(=O)N[C@@H](CCC(=O)N[C@H](CCC(=O)O)C(=O)O)C(=O)O)c(F)c3)c(C)cc2n1`, the half-maximal inhibitory concentration (IC50) against Thymidylate synthase [2] came out at 2 nM; with L1210 [3] (Mus musculus, L1210), 260 nM.
`C#CCN(Cc1ccc2nc(C)nc(O)c2c1)c1ccc(C(=O)N[C@@H](CCC(=O)N[C@@H](CCCC(=O)O)C(=O)O)C(=O)O)cc1`: the concentration for half-maximal inhibition (IC50) with L1210 (RD1694) [5] (Mus musculus, L1210 (RD1694)) was found to be 2900 nM; in the series with L1210 [3] (Mus musculus, L1210), 300 nM.
As to `C#CCN(Cc1ccc2nc(C)nc(O)c2c1)c1ccc(C(=O)N[C@@H](CCC(=O)N[C@H](C)C(=O)O)C(=O)O)cc1`, the IC50 worked out at 150 nM with WIL2 (Homo sapiens, WIL2); 16 µM in the series with L1210 (1565) [8]; 880 nM in the series on L1210 (RD1694) [5] (Mus musculus, L1210 (RD1694)); 12 nM on Thymidylate synthase [2]; 430 nM with L1210 [3] (Mus musculus, L1210).
For `CCN(Cc1ccc2nc(C)nc(O)c2c1)c1ccc(C(=O)N[C@@H](CCC(=O)N[C@H](CCC(=O)O)C(=O)O)C(=O)O)cc1`, the IC50 against Thymidylate synthase [2] came to 17 nM; in the series on L1210 [3] (Mus musculus, L1210), 3600 nM.
Regarding `Cc1nc(O)c2cc(CN(C)c3ccc(C(=O)N[C@@H](CCC(=O)N[C@H](CCC(=O)O)C(=O)O)C(=O)O)cc3)c(C)cc2n1`, the IC50 with WIL2 (Homo sapiens, WIL2) was found to be 280 nM; in the series with L1210 (1565) [8], 19 µM; at Thymidylate synthase [2], 4.6 nM; in the series with L1210 [3] (Mus musculus, L1210), 580 nM.
On to `C#CCN(Cc1ccc2nc(C)nc(O)c2c1)c1ccc(C(=O)N[C@@H](CCC(=O)N[C@@H](CCC(=O)O)C(=O)O)C(=O)O)cc1` [listing 2 of 2 here], for which the 50% inhibitory concentration (IC50) was 90 nM and 74 nM in the series with WIL2 (wil2); 2900 nM in the series on L1210 (RD1694) [5] (l1210 (rd1694)); 5 µM with L1210 (1565) [1] (l1210 (1565)); 160 nM in the series with L1210 [3] (l1210).

What is called IC50 is the concentration that inhibits the measured activity by half. By Ki is commonly meant the equilibrium dissociation constant of an inhibitor or competing ligand from its target. A low value points to higher affinity.
